In ChEMBL document CHEMBL4513216, “Probing the Open Global Health Chemical Diversity Library for Multistage-Active Starting Points for Next-Generation Antimalarials” (ACS Infect Dis, 2020):

experiment: Toxicity liver stage against HepG2, at 10uM; assay type: cell-based; set-up: test concentration 10 uM, cell line HepG2-A16-CD81EGFP; conditions: human, HepG2-A16-CD81EGFP cells; read-out: INHIBITION
How it was run: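 Uninfected HepG2-A16-CD81EGFP cells, 3 × 10^3 per well, 1536-well, plated on prespotted compound at 10 μM final, parasite-free screening media added to match infected plates; puromycin 10 μM positive, DMSO 0.5% negative; run in parallel with 48 h PbLuc assay at 37 °C, 5% CO2; viability by CellTiter-Glo luminescence, normalized to controls.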

SMILES | cytotoxicity at 10 µM [%]
CC(C)CNC1(Cc2cc(-c3ccccc3)on2)COC1 | 1.74
COc1ccc2c(c1)nc1n2[C@@H](CNCc2ccccc2)COC1 | -0.201
COCC(=O)N1CCN(C(=O)C2CCCCC2)[C@@H](C(=O)OC)C1 | 1.08
COc1cnc(CSc2nnc(C)s2)cc1OCC(=O)NC1CCCC1 | 3.43
C[C@@H](O)CNC(=O)c1nc(CC(=O)Nc2ccccc2)no1 | 7.49
COCCn1cc(C(=O)NC2CCS(=O)(=O)C2)c2ccccc2c1=O (stereo unspecified) | -4.17
CCCN1CCc2nc(SCc3ccccc3F)[nH]c(=O)c2C1 | -2.62
COc1nn(C)cc1C(=O)N1CCC(c2nnc(-c3ccsc3)o2)CC1 | 8.08
CN1CCN(c2cc(NC(=O)c3cnccn3)ncn2)CC1 | -1.23
COC(=O)c1sccc1S(=O)(=O)NCCC(O)c1ccoc1 (stereo unspecified) | -2.64
Fc1cnc(N2CCO[C@H]3CN(CC4CCOC4)C[C@H]32)nc1 (stereo partly specified) | 12.3
O=C(O)C1CCN(c2ccc(Sc3ccc(Br)cc3)nn2)CC1 | 9.14
COC(=O)c1sc(C(F)(F)F)cc1OC | 4.69
CC(C)c1cc(C(F)(F)F)n2nc(C3CCN(S(C)(=O)=O)C3)cc2n1 (stereo unspecified) | -1.14
CC1=NOC2(CCN(Cc3c[nH]c4ccccc34)CC2)C1 | 4.54
O=C(O)CCNC(=O)C1(c2cccc(Br)c2)CCOCC1 | 6.92
OCCN1CCN(Cc2cc(Cl)cc3cccnc23)CC1 | -8.12
O=C(CSCc1ccccn1)NCC1CC1 | -3.42
O=C(C1CCOC1)N1CCN(CC2CC2)c2ccccc21 (stereo unspecified) | 8.93
CCOc1c(F)cccc1C(=O)N(CC)C(C)c1cccnc1 (stereo unspecified) | 11.8
CC(C)c1nc2n(n1)CC(NCc1cc3ccccc3o1)CC2 (stereo unspecified) | -3.61
CCc1nc(C)c(C(C)N(C)CCc2ccccn2)s1 (stereo unspecified) | -6.51
CCOCCCC(=O)NCc1ccc(N2CCCCC2)cc1 | -4.06

SMILES | cytotoxicity at 10 µM [%]
O=C1NCC(C(=O)N(Cc2ccc(C(F)(F)F)cc2)C2CC2)N1 (stereo unspecified) | 4.54
CC1(NC(=O)Cc2cccs2)CCS(=O)(=O)C1 (stereo unspecified) | 8.39
CCN(C(c1cccnc1)c1ccc2c(c1)CCC2)S(C)(=O)=O (stereo unspecified) | 5.82
c1ccc2nc(N3CCCC3c3nnc4n3CCCCC4)cnc2c1 (stereo unspecified) | -1.63
CCN1CCC(NC(=O)NCC(O)c2ccc(Cl)c(F)c2)CC1 (stereo unspecified) | -3.82
COc1ccc(-c2ccc(C(=O)NS(C)(=O)=O)c(F)c2)cc1 | 5.7
CCc1noc(CCCC(=O)N2CCCC(c3ccn[nH]3)C2)n1 (stereo unspecified) | -0.799
COc1ccc(S(=O)(=O)NC2(CC(N)=O)CCC2)cc1 | 11.7
CCOc1cc(CNC(=O)C(C#N)c2nc(C)cs2)ccc1OC(F)F (stereo unspecified) | 8.61
O=C(c1ncncc1Cl)N1CCC2(CCCC2)CC1 | 1.06
CC(CO)(NC(=O)Nc1nnc(C2CC2)s1)C1CCCCC1 (stereo unspecified) | 20
Cc1n[nH]c(C)c1C1CCCN1C(=O)NCC(=O)NC(C)(C)C (stereo unspecified) | -11.7
COc1cc(N2CCC3(CC2)C(c2ccncc2)CC(=O)N3C)ncn1 (stereo unspecified) | -107
Cn1cnc(-c2nc(C(=O)NCCN3CCOCC3)c3ccccn23)c1 | -103
COCC(=O)N1CC[C@@H]2CN(Cc3cccnc3)S(=O)(=O)[C@@H]2CC1 | -113
Fc1ccccc1CN1C[C@@H]2OCCN(c3ncccn3)[C@@H]2C1 | -74
O=C(Cc1ccsc1)N1CCc2ncc(Cn3cccn3)n2CC1 | -81.5
COCCO[C@H]1CCN(C(=O)c2cnoc2C)[C@H]1Cc1cnn(C)c1 | -69.6
CNC(=O)[C@@]12CCO[C@@H]1CCN(S(=O)(=O)c1ccccc1)C2 | -74.8
Cn1cc(CN2CCCC3(CCN(Cc4cccnc4)C3=O)C2)cn1 (stereo unspecified) | -3.99
CNc1nc2c(s1)C(=O)CN(C(=O)NCc1ccccc1)C2 | 24.4
CN(Cc1ccsc1)c1nc(-c2ccccn2)nc2c1CCNCC2 | -6.18
CC(=O)N[C@@H]1CN(C(=O)c2ccncc2)C[C@H]1c1ccc(C)cc1 | 4.58

SMILES | cytotoxicity at 10 µM [%]
Cc1cc(CN2CCC(C3CCN(Cc4cccnc4)CC3)C2)[nH]n1 (stereo unspecified) | 11
CCc1ccccc1-c1cc(C)nc(N)n1 | 1.12
CCc1nnc(CN2CCC3(CCC(=O)N(C4CCCC4)C3)CC2)o1 | -5.16
CCn1ccnc1CN(C)C(C(=O)O)c1ccc(C(C)(C)C#N)cc1 (stereo unspecified) | -9.1
CSc1cccc(CNC(=O)[C@H]2CNC[C@@H](C(=O)N3CCOCC3)C2)c1 | -6.91
Cc1cc2[nH]c(CN3CCOC(c4ccc(F)cc4)C3)cc(=O)n2n1 (stereo unspecified) | -4.89
COc1cccc2c1OCC(CNc1ccc(C)nn1)C2 (stereo unspecified) | 8.62
CC1=NOC(C(=O)N(C)CCCn2nc(C)cc2C)C1 (stereo unspecified) | 3.53
O=C(CCc1cc2n(n1)CCCN(C(=O)c1ccncc1)C2)NC1CC1 | 12.2
N[C@H]1CN(S(=O)(=O)N2CCCCCC2)C[C@@H]1c1ccccc1 | 2.14
Clc1ccccc1Cc1noc(CN2CCCC(CN3CCCC3)C2)n1 (stereo unspecified) | -3.15
O=C(CCCn1cncn1)N1CCC2(CCCN(C3CCCC3)C2=O)C1 (stereo unspecified) | -1.8
CCOC(=O)CC1CCCCN1C(=O)CCc1cc(Cl)no1 (stereo unspecified) | 6.95
Cc1ocnc1C(=O)N[C@H]1CN(CC2CCC2)C[C@@H]1C(C)C | -2.94
Cc1cc(C)c2c(N(C)CC3CCN(CC(C)C)C3)ncnc2n1 (stereo unspecified) | 1.61
FC(F)(F)C1CN(Cc2cccc(OCc3ccccn3)c2)CCO1 (stereo unspecified) | 1.48
O=C1Nc2ccccc2C12CCCN(Cc1ccc3c(c1)OCCO3)C2 (stereo unspecified) | 0.529
Cn1cccc1-c1cc(C(=O)NCCc2nnc(N)s2)[nH]n1 | -7.22
OCc1ccc(-c2nccn2CCC2=CCCCC2)o1 | 4.19
Cc1cc(-c2ccncc2)ccc1OCC(N)=O | 18.1
CN(C)S(=O)(=O)N1CCN(c2ccnc(N3CCCCC3)n2)CC1 | -1.48
CC(C)(C)CN1CCCC2(CCN(C(=O)c3ccc(O)nc3)C2)C1 (stereo unspecified) | -0.937
N[C@@H](Cc1c[nH]cn1)C(=O)N1CCC(Oc2ccc(F)cc2)CC1 | 0.828

SMILES | cytotoxicity at 10 µM [%]
Cc1cc(C2CCCN(C(=O)c3ccc(Cl)o3)C2)n[nH]1 (stereo unspecified) | -5.02
CCc1cnc(CN(C(C)=O)C2CCN(CCc3ccncc3)C2)o1 (stereo unspecified) | -5.95
COc1cccc(C(=O)N2CCN(Cc3nc(C(C)C)no3)CC2)c1 | -18.7
Cc1cc(NC(=O)CN2CCc3cncnc3C2)on1 | -17.6
COc1ncccc1NC(=O)C1CCOCC1 | -29.8
O=C1NCC(C(=O)Nc2ncc(Cc3ccc(F)cc3F)s2)N1 (stereo unspecified) | -4.01
O=C(c1cccc2c1OCO2)N1CCCC(n2ccnc2)C1 (stereo unspecified) | -3.29
COc1ncccc1CNC(=O)Nc1cccnc1N1CCCC1 | -10.4
CN(Cc1noc(C2CC2)n1)C1CCN(CCc2cccs2)C1 (stereo unspecified) | -5.98
OCC1CCCN1c1cc(NCc2ccsc2)ncn1 (stereo unspecified) | 38.8
CC(O)CN(CC(=O)NC1CCCCC1)c1ccccc1 (stereo unspecified) | -6.08
COCCNC(=O)CN1CCN(c2nc(C)cs2)C(C)C1 (stereo unspecified) | -4.03
Cc1nnc(C(C)N2CCN(Cc3ccc(C#N)cc3)CC2)o1 (stereo unspecified) | -12.2
NC(=O)c1cc(C2CCCN(CCCOc3ccccc3)C2)n[nH]1 (stereo unspecified) | -12.1
O=C(c1cccc2c1OCO2)N1CCCC1c1noc(C2CC2)n1 (stereo unspecified) | -23.2
COc1cc(S(=O)(=O)N2CCc3ccc(F)cc32)cc(C(=O)O)c1OC | 7.12
COc1cc(C(=O)N2CCCS2(=O)=O)ccc1C | 2.72
O=C(c1cc(Cl)c2c(c1)OCO2)N1CCCC(n2ccnc2)C1 (stereo unspecified) | -6.93
CCCNC(=O)Cn1cc(-c2ccccc2)cn1 | -0.553
Cc1nc(C2CCCN(C(=O)c3cnn(C(C)(C)C)c3)C2)no1 (stereo unspecified) | 0.818
Cc1cn2nc(N3CCCC3CC(C)(C)C)sc2n1 (stereo unspecified) | 3.46
COc1ccnc(N2CCN(C(=O)Cc3ccc(C#N)cc3)CC2)n1 | 4.09
CC(C)c1nccn1C1CCCN(C(=O)c2ccnc(N(C)C)c2)C1 (stereo unspecified) | 5.1

SMILES | cytotoxicity at 10 µM [%]
O=C(CCSc1ccc(F)cc1)NS(=O)(=O)c1ccc2c(c1)OCCO2 | 2.36
Cc1oncc1C(=O)N[C@@H]1CN(Cc2ccoc2)C[C@@H]2CCCO[C@@H]21 | -108
CC(NCc1ccc(OCC(N)=O)cc1)c1ccc(Cl)cc1 (stereo unspecified) | 11.2
Cn1cc(C2COC3(CCN(C(=O)c4ccccn4)CC3)C2)cn1 (stereo unspecified) | -87.1
O=C(CC1CC1)N1CCc2ncc(CN3CCOCC3)n2CC1 | -80.6
c1coc(CN2CCC(c3ccc4c(c3)OCO4)CC2)c1 | -1.55
CNC(=O)C1Cn2ccnc2C2(CCN(Cc3cccnc3)CC2)O1 (stereo unspecified) | -3.37
Clc1ccccc1CN1CCc2nc(C3CCCCN3)ncc2C1 (stereo unspecified) | -3.12
Cc1ccccc1CN1C[C@@H]2COC[C@]2(CNC(=O)C2CCC2)C1 | -110
Cn1cc(C(=O)N2CC[C@@H]3[C@@H]2CCN3Cc2cccc(F)c2)cn1 | -2.21
Cc1csc(CN2CCC3(CC2)COC(COCC2CC2)C3)n1 (stereo unspecified) | -108
O=C(O)c1c(-c2cncnc2)ncc2c1CCN(CC1CCOC1)C2 (stereo unspecified) | -102
COCC(=O)N1CCC2(CC1)C(=O)N(Cc1cccnc1)CCN2C | 0.964
c1csc(CN2CCc3c(CNc4nncs4)cncc3C2)c1 | -70.1
CCCC(=O)N1CCN(CCN(C)C)c2nc(C)ccc2C1 | -73.9
CCN1C(=O)CC(c2ccccc2)C12CCN(CC1CCOCC1)CC2 (stereo unspecified) | 3.06
O=C1COC2(CCN(C(=O)c3ccco3)CC2)CN1Cc1cccnc1 | 7.2
c1ccc(OCc2nnc3n2CCN(CC2CCOCC2)C3)nc1 | 1.65
c1cncc(N2CCOCC3(CCCN(c4nncs4)C3)C2)c1 (stereo unspecified) | -1.42
